AHR activator: activates the human aryl hydrocarbon receptor; P35869; AHR-responsive luciferase reporter cells, luminescence; activation, % at 5 µM; hit rate 2.5% among 320,000; AID 2796; in the data active = activation above about 47%;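 also: 0% = vehicle wells and 100% = reference agonist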
m5-HT2A agonist: mouse HTR2A agonism via beta-arrestin recruitment | activation, % at 7.6 µM | hit rate 0.66% among 360,000 | CHO-K1 mHTR2A beta-arrestin complementation, luminescence; percent of 30 µM serotonin response | P35363;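 active = activation above a run cutoff, the mean activation of all tested compounds plus 3 SD, cut at about 14% in these data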;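 also: 0% = plate median of compound wells and 100% = 30 µM serotonin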
Target sequence (P35363 whole entry, looked up): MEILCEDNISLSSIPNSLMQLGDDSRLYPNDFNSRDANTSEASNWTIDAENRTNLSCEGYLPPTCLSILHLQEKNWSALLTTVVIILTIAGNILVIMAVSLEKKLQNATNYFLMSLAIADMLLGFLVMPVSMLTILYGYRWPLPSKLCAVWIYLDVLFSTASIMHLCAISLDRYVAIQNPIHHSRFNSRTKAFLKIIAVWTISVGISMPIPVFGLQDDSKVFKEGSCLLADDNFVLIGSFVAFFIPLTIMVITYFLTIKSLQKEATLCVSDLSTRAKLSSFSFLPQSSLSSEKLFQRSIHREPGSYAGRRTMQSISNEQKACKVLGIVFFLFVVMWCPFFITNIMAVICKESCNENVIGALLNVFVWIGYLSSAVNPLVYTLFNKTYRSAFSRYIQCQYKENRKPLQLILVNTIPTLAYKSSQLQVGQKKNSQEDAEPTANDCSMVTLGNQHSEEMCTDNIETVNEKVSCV
TbMetRS inhib: Trypanosoma brucei MetRS inhibition; inhibition, % at 11.9 µM; purified T. brucei MetRS, ATP depletion, Kinase-Glo luminescence; hit rate 0.4% among 360,000;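 active = inhibition above a per-plate cutoff of the control wells' mean inhibition plus 3 SD, cut at about 5.5% in these data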;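 also: 0% = DMSO wells median and 100% = median of wells with control inhibitor compound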
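Material: parasite MetRS enzyme / Replication: singlicate, one well per compound / Signal: luminescence of leftover ATP / Schedule: 2 h aminoacylation at 25 °C after 15 min preincubation / Medium: HEPES-MgCl2-KCl buffer plus DTT, spermine, BSA, pyrophosphatase / Doses: 11.9 µM single point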
MsrA act: activators of bovine methionine sulfoxide reductase A | hit rate 0.3% among 360,000 | activation, % at 10.6 µM | purified bovine MsrA, absorbance read-out; in the data active = activation above about 7.5%;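 also: 0% = vehicle and 100% = reference activator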
MsrA inhibitor: inhibitors of bovine MsrA; hit rate 0.75% among 360,000; purified bovine MsrA, absorbance read-out; inhibition, % at 15.5 µM; AID 651718; in the data active = inhibition above about 4.5%;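 also: 0% = vehicle wells with enzyme and 100% = reference inhibitor wells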
AI-2 QS modul: modulates the Vibrio harveyi AI-2 quorum sensing system | Vibrio harveyi JMH597 AI-2 luminescence/OD600 ratio, 9 h; stronger effect = lower value; strain lacks LuxN and CqsS sensors; 0 = neutral-control median | activity change, % at 7.5 µM | hit rate 0.4% among 300,000 | AID 2094; in the data active = activity change below about -75%, passing the limit was not always enough;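 also: luminescence divided by OD600 gain over 9 h not by final OD600 alone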
Starred values were filed as active, the others as inactive. An excerpt weighted towards active compounds, which were near 4.4% of everything screened.

How did O=[N+]([O-])c1ccc(Nc2nc(N/N=C/c3cccc(F)c3)nc(N3CCCC3)n2)cc1 do in these assays?
AHR activator: 145*; m5-HT2A agonist: -3; TbMetRS inhib: 0; MsrA act: -3; MsrA inhibitor: 1; AI-2 QS modul: 27

What do the screens show for `Cc1cc2ncn(-c3ncccc3[N+](=O)[O-])c2cc1C`?
AHR activator: 48*; m5-HT2A agonist: 11; TbMetRS inhib: -1; MsrA act: -1; MsrA inhibitor: 1; AI-2 QS modul: 32

How did Cc1ccc(C(=O)c2c3ccc(C(F)(F)F)cc3nn2CCC(N)=O)cc1 do in these assays?
AHR activator: 65*; m5-HT2A agonist: -5; TbMetRS inhib: 0; MsrA act: -5; MsrA inhibitor: 1; AI-2 QS modul: 2

How did COc1ccc(NC(=O)Nc2ccc3c(c2)C(=O)N([C@@H](C)CO)C[C@@H](C)[C@@H](CN(C)S(=O)(=O)c2cccs2)O3)cc1 do in these assays?
AHR activator: -1; m5-HT2A agonist: 4; TbMetRS inhib: 0; MsrA act: 0; MsrA inhibitor: 1

Results for Cc1ccc(OCC(=O)NCCCNC(=O)c2ccco2)cc1 ?
AHR activator: 2; m5-HT2A agonist: 6; TbMetRS inhib: 1; MsrA act: -2; MsrA inhibitor: 0

What do the screens show for `COCCn1c(SCC(=O)NCC2CCCO2)nc2c([nH]c3ccccc32)c1=O` (centres undefined)?
AHR activator: 59*; m5-HT2A agonist: 3; TbMetRS inhib: 0; MsrA act: -5; MsrA inhibitor: 0; AI-2 QS modul: 6

What do the screens show for `O=C(N/N=C/c1c[nH]c2ccccc12)c1cc(Br)ccc1O`?
AHR activator: 77*; m5-HT2A agonist: -6; TbMetRS inhib: 1; MsrA act: 2; MsrA inhibitor: 1; AI-2 QS modul: 80

Results for CCOC(=O)Cc1csc(N/N=C/c2ccccc2)n1 ?
AHR activator: -11; m5-HT2A agonist: 0; TbMetRS inhib: -1; MsrA act: -3; MsrA inhibitor: 2; AI-2 QS modul: 31

How did CSC(=S)N/N=C/c1ccc(Br)cc1 do in these assays?
AHR activator: 20; m5-HT2A agonist: 4; TbMetRS inhib: 0; MsrA act: -1; MsrA inhibitor: 2; AI-2 QS modul: -13

What do the screens show for `COc1ccc(NC(=O)CSc2nnc(-c3ccccn3)n2N)cc1Cl`?
AHR activator: 73*; m5-HT2A agonist: 11; TbMetRS inhib: 0; MsrA act: -3; MsrA inhibitor: 0; AI-2 QS modul: 6

Results for COc1cccc(/C(O)=C2/C(=O)C(=O)N(c3cc(C)on3)C2c2cccs2)c1 (centres undefined) ?
AHR activator: 4; m5-HT2A agonist: 5; TbMetRS inhib: 0; MsrA act: -3; MsrA inhibitor: 5.0*; AI-2 QS modul: 8

Results for COCCN=C1Sc2ccccc2[C@@H]2C[C@H]3[C@H](CON3C)CN12 ?
MsrA inhibitor: 1

Results for CC(C(=O)NC(C)(C)C)n1c(C(c2ccccc2)c2ccccc2)nc2ccccc21 (centres undefined) ?
m5-HT2A agonist: -2; TbMetRS inhib: 0; MsrA inhibitor: 2

What do the screens show for `CCN(CC)c1ccc(/C=N/NC(=O)Nc2nonc2N)cc1`?
AHR activator: 67*; m5-HT2A agonist: -4; TbMetRS inhib: 0; MsrA act: -2; MsrA inhibitor: 4; AI-2 QS modul: 30

What do the screens show for `c1ccc2c(Nc3nc(-c4ccncc4)nc4ccccc34)cccc2c1`?
AHR activator: 51*; m5-HT2A agonist: -3; TbMetRS inhib: 0; MsrA act: 1; MsrA inhibitor: 1; AI-2 QS modul: 10

Results for Cc1ccc(S(=O)(=O)N2CCN(C(=O)Cc3ccccc3)CC2)cc1C ?
AHR activator: 0; m5-HT2A agonist: -3; TbMetRS inhib: 0; MsrA act: -1; MsrA inhibitor: 1

What do the screens show for `CCOc1ccc(/C=C2\N=C(c3cccs3)OC2=O)cc1OC`?
AHR activator: -1; AI-2 QS modul: 1

Source: PubChem (several laboratories)
